Measurements published in ChEMBL document CHEMBL1250501, “Anti-tubercular agents. Part 5: synthesis and biological evaluation of benzothiadiazine 1,1-dioxide based congeners” (Eur J Med Chem, 2010).
Converted amounts (≈) assume the structure as drawn. The source made the active and inactive calls. No cut-off for these calls is given here.

How the values were obtained:
Escherichia coli [1] = assay: Antibacterial activity against Escherichia coli at 10 ug/ml after 18 hrs by cup plate method; assay type: functional; conditions: read-out: DIZ
Summary of the method: (§1)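 Agar well diffusion on Mueller-Hinton agar. Inoculum was adjusted to a 0.5 McFarland standard (about […] × 10⁸ CFU/mL) and swabbed over the plate three times, rotating about 60° each time, then the rim was swabbed. Compounds in DMSO went into duplicate 6 mm wells. Plates were incubated at 37 °C for 18 h and inhibition zone diameter read to the nearest mm. DMSO negative control; streptomycin and ciprofloxacin positive controls.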

Klebsiella pneumoniae [2] = assay: Antibacterial activity against Klebsiella pneumoniae at 25 ug/ml after 18 hrs by cup plate method; assay type: functional; conditions: read-out: DIZ; summary of the method: as §1
Pseudomonas aeruginosa [3] = assay: Antibacterial activity against Pseudomonas aeruginosa at 25 ug/ml after 18 hrs by cup plate method; assay type: functional; conditions: read-out: DIZ; summary of the method: as §1
Candida albicans [4] = assay: Antifungal activity against Candida albicans MTCC 227 at 100 ug/ml after 48 hrs by cup plate method; assay type: functional; conditions: MTCC 227, 48 h, read-out: IZ
Summary of the method: (§2)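 Agar well (cup plate) diffusion on potato dextrose agar 39 g/L, with compounds dissolved in DMSO. Plates were incubated at 28 ± 2 °C for 48 h and inhibition zones measured to the nearest mm. Three replicates per treatment. Amphotericin B positive control; solvent control included.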

[5] = test system: Mycobacterium tuberculosis; assay: Antimycobacterial activity against Mycobacterium tuberculosis H37Rv after 3 to 4 weeks by broth microdilution assay; assay type: functional
Summary of the method: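 MIC by broth microdilution on compounds active in a single-concentration primary screen. Plates incubated 3–4 weeks at 37 °C in a CO₂ incubator. Wells read visually for absence of growth turbidity.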

Bacillus subtilis [6] = assay: Antibacterial activity against Bacillus subtilis at 25 ug/ml after 18 hrs by cup plate method; assay type: functional; conditions: read-out: DIZ; summary of the method: as §1
Staphylococcus aureus [7] = assay: Antibacterial activity against Staphylococcus aureus at 50 ug/ml after 18 hrs by cup plate method; assay type: functional; conditions: read-out: DIZ; summary of the method: as §1
Bacillus subtilis [8] = assay: Antibacterial activity against Bacillus subtilis at 10 ug/ml after 18 hrs by cup plate method; assay type: functional; summary of the method: as §1
Escherichia coli [9] = assay: Antibacterial activity against Escherichia coli at 100 ug/ml after 18 hrs by cup plate method; assay type: functional; conditions: read-out: DIZ; summary of the method: as §1
Klebsiella pneumoniae [10] = assay: Antibacterial activity against Klebsiella pneumoniae at 50 ug/ml after 18 hrs by cup plate method; assay type: functional; conditions: read-out: DIZ; summary of the method: as §1
Staphylococcus aureus [11] = assay: Antibacterial activity against Staphylococcus aureus at 75 ug/ml after 18 hrs by cup plate method; assay type: functional; conditions: read-out: DIZ; summary of the method: as §1
Aspergillus sp. [12] = assay: Antifungal activity against Aspergillus sp. at 50 ug/ml after 48 hrs by cup plate method; assay type: functional; summary of the method: as §2
Pseudomonas aeruginosa [13] = assay: Antibacterial activity against Pseudomonas aeruginosa at 75 ug/ml after 18 hrs by cup plate method; assay type: functional; conditions: read-out: DIZ; summary of the method: as §1
Aspergillus niger [14] = assay: Antifungal activity against Aspergillus niger at 50 ug/ml after 48 hrs by cup plate method; assay type: functional, organism-based; summary of the method: as §2
Aspergillus niger [15] = assay: Antifungal activity against Aspergillus niger at 100 ug/ml after 48 hrs by cup plate method; assay type: functional; summary of the method: as §2
[16] = test system: Staphylococcus epidermidis; assay: Antibacterial activity against Staphylococcus epidermidis at 50 ug/ml after 18 hrs by cup plate method; assay type: functional; conditions: read-out: DIZ; summary of the method: as §1
Staphylococcus aureus [17] = assay: Antibacterial activity against Staphylococcus aureus at 100 ug/ml after 18 hrs by cup plate method; assay type: functional; conditions: read-out: DIZ; summary of the method: as §1
Klebsiella pneumoniae [18] = assay: Antibacterial activity against Klebsiella pneumoniae at 100 ug/ml after 18 hrs by cup plate method; assay type: functional; conditions: read-out: DIZ; summary of the method: as §1
Pseudomonas aeruginosa [19] = assay: Antibacterial activity against Pseudomonas aeruginosa at 10 ug/ml after 18 hrs by cup plate method; assay type: functional; summary of the method: as §1
Bacillus subtilis [20] = assay: Antibacterial activity against Bacillus subtilis at 100 ug/ml after 18 hrs by cup plate method; assay type: functional; conditions: read-out: DIZ; summary of the method: as §1
Aspergillus niger [21] = assay: Antifungal activity against Aspergillus niger at 75 ug/ml after 48 hrs by cup plate method; assay type: functional; summary of the method: as §2
Candida albicans [22] = assay: Antifungal activity against Candida albicans MTCC 227 at 75 ug/ml after 48 hrs by cup plate method; assay type: functional
Summary of the method: (§3)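 Agar well (cup plate) diffusion on potato dextrose agar 39 g/L. Compounds dissolved in DMSO and loaded into 6 mm wells. Incubated at 28 ± 2 °C for 48 h. Inhibition zone diameter measured to the nearest millimetre, three replicates per treatment. DMSO solvent as negative control, amphotericin B as positive control.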

[23] = test system: Staphylococcus epidermidis; assay: Antibacterial activity against Staphylococcus epidermidis at 100 ug/ml after 18 hrs by cup plate method; assay type: functional; conditions: read-out: DIZ; summary of the method: as §1
Escherichia coli [24] = assay: Antibacterial activity against Escherichia coli at 50 ug/ml after 18 hrs by cup plate method; assay type: functional; conditions: read-out: DIZ; summary of the method: as §1
Aspergillus niger [25] = assay: Antifungal activity against Aspergillus niger at 25 ug/ml after 48 hrs by cup plate method; assay type: functional, organism-based; summary of the method: as §2
Pseudomonas aeruginosa [26] = assay: Antibacterial activity against Pseudomonas aeruginosa at 50 ug/ml after 18 hrs by cup plate method; assay type: functional; conditions: read-out: DIZ; summary of the method: as §1
Aspergillus sp. [27] = assay: Antifungal activity against Aspergillus sp. at 75 ug/ml after 48 hrs by cup plate method; assay type: functional; summary of the method: as §2
Staphylococcus aureus [28] = assay: Antibacterial activity against Staphylococcus aureus at 10 ug/ml after 18 hrs by cup plate method; assay type: functional; conditions: read-out: DIZ; summary of the method: as §1
[29] = test system: Staphylococcus epidermidis; assay: Antibacterial activity against Staphylococcus epidermidis at 25 ug/ml after 18 hrs by cup plate method; assay type: functional; conditions: read-out: DIZ; summary of the method: as §1
Escherichia coli [30] = assay: Antibacterial activity against Escherichia coli at 75 ug/ml after 18 hrs by cup plate method; assay type: functional; conditions: read-out: DIZ; summary of the method: as §1
Candida albicans [31] = assay: Antifungal activity against Candida albicans MTCC 227 at 25 ug/ml after 48 hrs by cup plate method; assay type: functional; summary of the method: as §3
Klebsiella pneumoniae [32] = assay: Antibacterial activity against Klebsiella pneumoniae at 75 ug/ml after 18 hrs by cup plate method; assay type: functional; conditions: read-out: DIZ; summary of the method: as §1
Aspergillus sp. [33] = assay: Antifungal activity against Aspergillus sp. at 100 ug/ml after 48 hrs by cup plate method; assay type: functional; summary of the method: as §2
Candida albicans [34] = assay: Antifungal activity against Candida albicans MTCC 227 at 50 ug/ml after 48 hrs by cup plate method; assay type: functional; summary of the method: as §3
Escherichia coli [35] = assay: Antibacterial activity against Escherichia coli at 25 ug/ml after 18 hrs by cup plate method; assay type: functional; conditions: read-out: DIZ; summary of the method: as §1
[36] = test system: Staphylococcus epidermidis; assay: Antibacterial activity against Staphylococcus epidermidis at 75 ug/ml after 18 hrs by cup plate method; assay type: functional; conditions: read-out: DIZ; summary of the method: as §1
Bacillus subtilis [37] = assay: Antibacterial activity against Bacillus subtilis at 50 ug/ml after 18 hrs by cup plate method; assay type: functional; conditions: read-out: DIZ; summary of the method: as §1
Aspergillus sp. [38] = assay: Antifungal activity against Aspergillus sp. at 25 ug/ml after 48 hrs by cup plate method; assay type: functional; summary of the method: as §2
[39] = test system: Staphylococcus epidermidis; assay: Antibacterial activity against Staphylococcus epidermidis at 10 ug/ml after 18 hrs by cup plate method; assay type: functional; conditions: read-out: DIZ; summary of the method: as §1
Pseudomonas aeruginosa [40] = assay: Antibacterial activity against Pseudomonas aeruginosa at 100 ug/ml after 18 hrs by cup plate method; assay type: functional; conditions: read-out: DIZ; summary of the method: as §1
Klebsiella pneumoniae [41] = assay: Antibacterial activity against Klebsiella pneumoniae at 10 ug/ml after 18 hrs by cup plate method; assay type: functional; conditions: read-out: DIZ; summary of the method: as §1
Bacillus subtilis [42] = assay: Antibacterial activity against Bacillus subtilis at 75 ug/ml after 18 hrs by cup plate method; assay type: functional; conditions: read-out: DIZ; summary of the method: as §1
Staphylococcus aureus [43] = assay: Antibacterial activity against Staphylococcus aureus at 25 ug/ml after 18 hrs by cup plate method; assay type: functional; conditions: read-out: DIZ; summary of the method: as §1
Staphylococcus aureus [44] = assay: Antibacterial activity against Staphylococcus aureus at 100 units after 18 hrs by cup plate method; assay type: functional, organism-based
Escherichia coli [45] = assay: Antibacterial activity against Escherichia coli at 100 units after 18 hrs by cup plate method; assay type: functional, organism-based
Candida albicans [46] = assay: Antifungal activity against Candida albicans MTCC 227 at 100 units after 48 hrs by cup plate method; assay type: functional
Klebsiella pneumoniae [47] = assay: Antibacterial activity against Klebsiella pneumoniae at 100 units after 18 hrs by cup plate method; assay type: functional, organism-based
Aspergillus niger [48] = assay: Antifungal activity against Aspergillus niger at 100 units after 48 hrs by cup plate method; assay type: functional
Pseudomonas aeruginosa [49] = assay: Antibacterial activity against Pseudomonas aeruginosa at 100 units after 18 hrs by cup plate method; assay type: functional, organism-based
Aspergillus sp. [50] = assay: Antifungal activity against Aspergillus sp. at 100 units after 48 hrs by cup plate method; assay type: functional
Bacillus subtilis [51] = assay: Antibacterial activity against Bacillus subtilis at 100 units after 18 hrs by cup plate method; assay type: functional, organism-based
[52] = test system: Staphylococcus epidermidis; assay: Antibacterial activity against Staphylococcus epidermidis at 100 units after 18 hrs by cup plate method; assay type: functional, organism-based

CCN1C(N2CCN(Cc3ccc([N+](=O)[O-])o3)CC2)=NS(=O)(=O)c2ccccc21
zone of inhibition at 10 µg/mL (Escherichia coli [1]): 12 mm
zone of inhibition at 25 µg/mL (Klebsiella pneumoniae [2]): 15 mm
zone of inhibition at 25 µg/mL (Pseudomonas aeruginosa [3]): 16 mm
zone of inhibition at 100 µg/mL (Candida albicans [4]): 10 mm
MIC [5]: 2.81 µg/mL (≈ 6.7 µM)
zone of inhibition at 25 µg/mL (Bacillus subtilis [6]): 11 mm
zone of inhibition at 50 µg/mL (Staphylococcus aureus [7]): 16 mm
diameter of the inhibition zone (DIZ) (Bacillus subtilis [8]): inactive
zone of inhibition at 100 µg/mL (Escherichia coli [9]): 30 mm
zone of inhibition at 50 µg/mL (Klebsiella pneumoniae [10]): 11 mm
zone of inhibition at 75 µg/mL (Staphylococcus aureus [11]): 21 mm
inhibition zone (IZ) (Aspergillus sp. [12]): inactive
zone of inhibition at 75 µg/mL (Pseudomonas aeruginosa [13]): 22 mm
inhibition zone (IZ) (Aspergillus niger [14]): inactive
inhibition zone (IZ) (Aspergillus niger [15]): inactive
zone of inhibition at 50 µg/mL [16]: 12 mm
zone of inhibition at 100 µg/mL (Staphylococcus aureus [17]): 10 mm
zone of inhibition at 100 µg/mL (Klebsiella pneumoniae [18]): 19 mm
diameter of the inhibition zone (DIZ) (Pseudomonas aeruginosa [19]): inactive
zone of inhibition at 100 µg/mL (Bacillus subtilis [20]): 23 mm
inhibition zone (IZ) (Aspergillus niger [21]): inactive
inhibition zone (IZ) (Candida albicans [22]): inactive
zone of inhibition at 100 µg/mL [23]: 24 mm
zone of inhibition at 50 µg/mL (Escherichia coli [24]): 16 mm
inhibition zone (IZ) (Aspergillus niger [25]): inactive
zone of inhibition at 50 µg/mL (Pseudomonas aeruginosa [26]): 10 mm
inhibition zone (IZ) (Aspergillus sp. [27]): inactive
zone of inhibition at 10 µg/mL (Staphylococcus aureus [28]): 13 mm
zone of inhibition at 25 µg/mL [29]: 12 mm
zone of inhibition at 75 µg/mL (Escherichia coli [30]): 29 mm
inhibition zone (IZ) (Candida albicans [31]): inactive
zone of inhibition at 75 µg/mL (Klebsiella pneumoniae [32]): 20 mm
inhibition zone (IZ) (Aspergillus sp. [33]): inactive
inhibition zone (IZ) (Candida albicans [34]): inactive
zone of inhibition at 25 µg/mL (Escherichia coli [35]): 20 mm
zone of inhibition at 75 µg/mL [36]: 15 mm
zone of inhibition at 50 µg/mL (Bacillus subtilis [37]): 17 mm
inhibition zone (IZ) (Aspergillus sp. [38]): inactive
zone of inhibition at 10 µg/mL [39]: 9 mm
zone of inhibition at 100 µg/mL (Pseudomonas aeruginosa [40]): 16 mm
zone of inhibition at 10 µg/mL (Klebsiella pneumoniae [41]): 10 mm
zone of inhibition at 75 µg/mL (Bacillus subtilis [42]): 19 mm
zone of inhibition at 25 µg/mL (Staphylococcus aureus [43]): 16 mm

C[C@@H]1[C@H](O)[C@@H](C)/C=C/C=C/C=C/C=C/C=C/C=C/C=C/[C@H](O[C@@H]2O[C@H](C)[C@@H](O)[C@H](N)[C@@H]2O)C[C@@H]2O[C@](O)(C[C@@H](O)C[C@@H](O)[C@H](O)CC[C@@H](O)C[C@@H](O)CC(=O)O[C@H]1C)C[C@H](O)[C@H]2C(=O)O [AMPHOTERICIN B]
diameter of the inhibition zone (DIZ) (Staphylococcus aureus [44]): inactive
diameter of the inhibition zone (DIZ) (Escherichia coli [45]): inactive
inhibition zone (IZ) (Candida albicans [46]): 14 mm
diameter of the inhibition zone (DIZ) (Klebsiella pneumoniae [47]): inactive
inhibition zone (IZ) (Aspergillus niger [48]): 23 mm
diameter of the inhibition zone (DIZ) (Pseudomonas aeruginosa [49]): inactive
inhibition zone (IZ) (Aspergillus sp. [50]): 14 mm
diameter of the inhibition zone (DIZ) (Bacillus subtilis [51]): inactive
diameter of the inhibition zone (DIZ) [52]: inactive
